ChEMBL document CHEMBL4765399, “Design, synthesis, and biological evaluation of 5-((8-methoxy-2-methylquinolin-4-yl)amino)-1H-indole-2-carbohydrazide derivatives as novel Nur77 modulators” (Eur J Med Chem, 2020)
Calls of active or inactive are those of the source. The rule behind the calls is not given here.

Assays:
[1] = system: HepG2; test: Induction of apoptosis in human HepG2 cells assessed as cleaved caspase-3 expression at 2 uM pretreated with autophagy inhibitor, 3-methyladenine for 2 hrs followed by incubation with compound for 12 hrs by Western blot analysis; assay type: functional, cell-based
Method in brief: (§1)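 HepG2 cells grown to confluence were pretreated 2 h with 2 mM 3-MA (autophagy inhibitor) or 2 mM 4-PBA (ER stress inhibitor), then exposed to compound for 12 h. Proteins (40–80 µg, RIPA lysate) were resolved by SDS-PAGE and blotted for PARP, cleaved caspase-3/-9, Bcl-2 and Bax, with chemiluminescent detection.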

[2] = system: HepG2; test: Induction of apoptosis in human HepG2 cells assessed as Bax/Bcl-2 ratio at 2 uM pretreated with autophagy inhibitor, 3-methyladenine for 2 hrs followed by incubation with compound for 12 hrs by Western blot analysis; assay type: functional, cell-based
[3] = system: HepG2; test: Induction of autophagy in human HepG2 cells assessed as LC3-II expression at 2 uM pretreated with ER stress inhibitor, 4-PBA for 2 hrs followed by incubation with compound for 12 hrs by Western blot analysis; assay type: functional, cell-based
Method in brief: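 HepG2 grown to confluence, pretreated 2 h with 2 mM 4-PBA, then exposed to test compound for a further 12 h; Western blot for PARP, cleaved caspase-3/-9, Bcl-2, Bax, Bip, EIF2a, TRB3 and LC3.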

[4] = system: HepG2; test: Antiproliferative activity against human HepG2 cells assessed as reduction in cell viability incubated for 48 hrs by MTT assay; assay type: functional, cell-based; settings: HepG2, 48 h
Method in brief: (§2)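 MTT assay after 48 h exposure at six concentrations, range chosen by cytotoxicity. Inhibition = (ODcontrol − ODtest)/ODcontrol × 100%; IC50 is the concentration halving OD versus untreated cells. Means ± SD of three independent determinations. HepG2 and SMMC-7721 grown in DMEM, QGY-7703 and LO2 in RPMI 1640, with 10% FBS at 37 °C.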

[5] = system: HepG2; test: Induction of autophagy in Nur77 knockout human HepG2 cells assessed as increase in LC3-II expression at 2 uM measured after 6 to 12 hrs by Western blot analysis; assay type: functional, cell-based; settings: time 6-12 hrs
Method in brief: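 Scrambled-control and shNur77 HepG2 given DMSO or 2.0 µM for 6 or 12 h; immunoblotting of RIPA lysates for LC3, Beclin1 and Nur77 after SDS-PAGE and nitrocellulose transfer, chemiluminescent detection.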

[6] = system: HepG2; test: Induction of apoptosis in human HepG2 cells transfected with shRNA assessed as late apoptotic cells at 2 uM incubated for 12 hrs by Annexin V-FITC/PI staining based flow cytometry (reference value: 2.18%); assay type: functional
[7] = system: SMMC-7721; test: Upregulation of Nur77 expression in human SMMC-7721 cells incubated for 6 hrs by Western blot analysis; assay type: functional, cell-based; settings: dose 0.5-2 µM
Method in brief: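 HepG2, QGY-7703 and SMMC-7721 cells treated with the indicated concentrations for 6 h. HepG2 also given 2.0 µM over a time course. Lysis in RIPA with protease and phosphatase inhibitors; 40-80 µg protein by SDS-PAGE, nitrocellulose transfer. Membranes blocked with 5% milk, primary antibody overnight, HRP secondary, chemiluminescence. GAPDH as loading control.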

[8] = system: QGY-7703; test: Induction of endoplasmic reticulum stress in human QGY-7703 cells assessed as increase in TRB3 protein expression incubated for 12 hrs by Western blot analysis; assay type: functional, cell-based; settings: dose 0.5-2 µM
Method in brief: (§3)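 HepG2, QGY-7703 and SMMC-7721 treated with graded concentrations for 12 h. Lysed in RIPA with inhibitors; 40-80 µg protein separated by SDS-PAGE, blotted to nitrocellulose, blocked 1 h in 5% milk, primary antibodies overnight (LC3, Beclin1, Bip, CHOP, TRB3), HRP secondaries, chemiluminescence.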

[9] = system: HepG2; test: Induction of endoplasmic reticulum stress in human HepG2 cells assessed as increase in p-EIF2a expression at 2 uM measured after 1 to 4 hrs by Western blot analysis; assay type: functional, cell-based; settings: time 1-4 hrs
Method in brief: (§4)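 HepG2 exposed to 2.0 µM over a time course; Nur77, Bip, p-EIF2a, TRB3 and LC3 levels followed by Western blot of RIPA lysates.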

[10] = system: HepG2; test: Induction of apoptosis in human HepG2 cells assessed as early apoptotic cells at 2 uM incubated for 12 hrs by Annexin V-FITC/PI staining based flow cytometry (reference value: 3.99 to 5.35%); assay type: functional
[11] = system: HepG2; test: Antitumor activity against human HepG2 cells xenografted in BALB/c mouse assessed as induction of autophagy by measuring increase in Beclin1 level in tumor tissue at 10 to 20 mg/kg/day, ip administered for 15 days by western blot analysis; assay type: functional, organism-based; settings: dose 10-20 mg/kg/day, time 15.0 day
Method in brief: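 HepG2 cells (5×10^6) injected subcutaneously into flanks of 4-week-old male Balb/c nude mice. At about 100 mm³, 15 mice were randomized to vehicle, 10 or 20 mg/kg i.p. once daily for 15 days. Tumors were then excised for immunostaining of paraffin sections (5 μm) or for western blot.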

[12] = system: HepG2; test: Induction of apoptosis in human HepG2 cells assessed as cleaved caspase-9 expression at 2 uM pretreated with ER stress inhibitor, 4-PBA for 2 hrs followed by incubation with compound for 12 hrs by Western blot analysis; assay type: functional, cell-based; method in brief: as §1
[13] = system: HepG2; test: Induction of apoptosis in human HepG2 cells assessed as cleaved caspase-9 expression at 2 uM pretreated with autophagy inhibitor, 3-methyladenine for 2 hrs followed by incubation with compound for 12 hrs by Western blot analysis; assay type: functional, cell-based; method in brief: as §1
[14] = biological target: T1, Nuclear receptor subfamily 4immunitygroup A member 1 (Homo sapiens, UniProt P22736); test: Binding affinity to Nur77 ligand binding domain (unknown origin) assessed as dissociation constant by surface plasmon resonance analysis
T1 sequence (P22736 whole entry, the tested form may be a part): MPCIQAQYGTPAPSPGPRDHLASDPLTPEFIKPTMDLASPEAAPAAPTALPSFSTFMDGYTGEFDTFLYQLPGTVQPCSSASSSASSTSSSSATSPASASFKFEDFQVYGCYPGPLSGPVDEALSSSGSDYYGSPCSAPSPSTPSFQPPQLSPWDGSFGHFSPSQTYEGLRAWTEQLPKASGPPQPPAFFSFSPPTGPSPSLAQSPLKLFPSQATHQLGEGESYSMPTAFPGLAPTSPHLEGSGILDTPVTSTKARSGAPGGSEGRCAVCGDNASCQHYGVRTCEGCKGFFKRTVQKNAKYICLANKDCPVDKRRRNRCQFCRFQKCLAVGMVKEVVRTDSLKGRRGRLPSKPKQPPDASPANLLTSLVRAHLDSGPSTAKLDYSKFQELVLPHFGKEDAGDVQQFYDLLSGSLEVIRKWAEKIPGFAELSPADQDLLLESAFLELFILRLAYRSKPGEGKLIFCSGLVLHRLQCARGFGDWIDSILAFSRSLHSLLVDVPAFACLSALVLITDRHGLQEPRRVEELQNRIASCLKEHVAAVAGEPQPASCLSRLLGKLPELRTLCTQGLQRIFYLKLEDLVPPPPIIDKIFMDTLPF
Method in brief: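 SPR with Nur77-LBD, analyte injected at a series of concentrations; KD (equilibrium dissociation constant) and association/dissociation kinetics derived from the sensorgrams.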

[15] = system: HepG2; test: Induction of endoplasmic reticulum stress in human HepG2 cells assessed as increase in bip protein expression incubated for 12 hrs by Western blot analysis; assay type: functional, cell-based; settings: dose 0.5-2 µM; method in brief: as §3
[16] = system: SMMC-7721; test: Antiproliferative activity against human SMMC-7721 cells assessed as reduction in cell viability at 2 uM by MTT assay; assay type: functional, cell-based; settings: time 12-48 hrs, TDE = time-dependent effect
Method in brief: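 Cells treated with 2.0 µM over a time course; viability read by MTT. HepG2, SMMC-7721 kept in DMEM, QGY-7703 in RPMI 1640, with 10% FBS at 37 °C and 5% CO2.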

[17] = system: HepG2; test: Induction of autophagy in human HepG2 cells assessed as increase in LC3-II expression measured after 12 hrs by Western blot analysis; assay type: functional, cell-based; settings: dose 0.5-2 µM; method in brief: as §3
[18] = system: HepG2; test: Induction of autophagy in human HepG2 cells assessed as increase in LC3-II expression at 2 uM measured after 4 to 6 hrs by Western blot analysis; assay type: functional, cell-based; settings: time 4-6 hrs; method in brief: as §4
[19] = system: SMMC-7721; test: Antiproliferative activity against human SMMC-7721 cells assessed as reduction in cell viability incubated for 48 hrs by MTT assay; assay type: functional, cell-based; settings: SMMC-7721, 48 h; method in brief: as §2
[20] = biological target: T1, Nuclear receptor subfamily 4immunitygroup A member 1; test: Modulation of Nur77 in human HepG2 cells assessed as induction of Nur77 translocation into cytoplasm from nucleus at 2 uM incubated for 6 hrs by DAPI staining based immunofluorescence assay; assay type: cell-based; settings: filed as modulator
Method in brief: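 HepG2 exposed to 2.0 µM for set times, fixed (4% paraformaldehyde), permeabilised (0.1% Triton X-100), BSA-blocked, incubated 1 h with anti-Nur77 (1:500) then FITC or Cy3 anti-rabbit IgG; nuclei DAPI-stained; confocal imaging.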

For `COc1cccc2c(Nc3ccc4[nH]c(C(=O)N/N=C/c5ccc(SC)cc5)cc4c3)cc(C)nc12`, the Activity [1] was “inactive”, the Activity [2] was “inactive” and the Activity [3] was “inactive”. For the same compound, the IC50 [4] was 0.6 µM, the Activity [5] was “inactive” and the Activity [6] was 23%. For the same compound, the Activity [7] was “Dose-dependent effect”, the Activity [8] was “Dose-dependent effect” and the Activity [9] was “Active”. The Activity [10] was 13%, the Activity [11] was “Active” and the Activity [12] was “inactive”. For the same compound, the Activity [13] was “inactive”, the Kd [14] was 3.58 µM and the Activity ([14]; filed as modulator) was “Dose-dependent effect”. For the same compound, the Activity [15] was “Dose-dependent effect”, the Activity [16] was “Tde” and the Activity [17] was “Dose-dependent effect”. The Activity [18] was “Active”, the IC50 [19] was 1.4 µM and the Activity [20] was “Active”.
